Results reported in ChEMBL document CHEMBL1250422 (Bioorg Med Chem, 2010).

What was measured:
Galectin-3 = Galectin-3 (Homo sapiens, UniProt P17931); assay: Binding affinity to human galectin 3 at 20 degC by competitive fluorescence polarization assay
Method in brief: (§1)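 Human galectin (galectin-3, or the N-terminal domain of galectin-8 or -9) run in a competitive fluorescence polarization assay at 20 °C. Kd values were derived from inhibition of the fluorescent probe binding.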

Galectin-7 = Galectin-7 (Homo sapiens, UniProt P47929); assay: Binding affinity to human galectin 7 at 4 degC by competitive fluorescence polarization assay
Method in brief: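 Human galectin-7 was tested in a competitive fluorescence polarization assay at 4 °C because assay sensitivity is lower. Kd values were derived from inhibition of the fluorescent probe binding.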

Galectin-8 = molecular target: T1, Galectin-8 (Homo sapiens, UniProt O00214); assay: Binding affinity to human galectin 8 N-terminal domain at 20 degC by competitive fluorescence polarization assay; method in brief: as §1
T1 sequence (O00214 whole entry): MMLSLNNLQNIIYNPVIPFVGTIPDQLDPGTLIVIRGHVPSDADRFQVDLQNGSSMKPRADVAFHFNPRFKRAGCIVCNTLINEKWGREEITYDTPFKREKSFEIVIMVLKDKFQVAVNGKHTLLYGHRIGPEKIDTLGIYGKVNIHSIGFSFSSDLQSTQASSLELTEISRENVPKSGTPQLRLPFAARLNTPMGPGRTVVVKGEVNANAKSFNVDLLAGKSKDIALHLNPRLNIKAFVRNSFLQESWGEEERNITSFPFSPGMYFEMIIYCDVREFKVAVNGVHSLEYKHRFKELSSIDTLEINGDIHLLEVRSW

Galectin-9 = Galectin-9 (Homo sapiens, UniProt O00182); assay: Binding affinity to human galectin 9 N-terminal domain at 20 degC by competitive fluorescence polarization assay; method in brief: as §1
Chain of Galectin-9 (O00182 whole entry, the tested form may be a part): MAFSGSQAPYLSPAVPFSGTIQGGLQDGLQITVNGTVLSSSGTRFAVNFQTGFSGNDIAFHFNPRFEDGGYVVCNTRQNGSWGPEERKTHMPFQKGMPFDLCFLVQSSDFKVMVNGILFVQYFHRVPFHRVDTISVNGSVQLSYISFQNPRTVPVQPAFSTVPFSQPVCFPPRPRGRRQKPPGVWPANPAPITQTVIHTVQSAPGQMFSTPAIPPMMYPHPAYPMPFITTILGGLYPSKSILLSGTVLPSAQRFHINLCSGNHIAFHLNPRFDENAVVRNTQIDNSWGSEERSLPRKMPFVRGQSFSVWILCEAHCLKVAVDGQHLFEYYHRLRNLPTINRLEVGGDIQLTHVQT

Chain of Galectin-7 (P47929 whole entry): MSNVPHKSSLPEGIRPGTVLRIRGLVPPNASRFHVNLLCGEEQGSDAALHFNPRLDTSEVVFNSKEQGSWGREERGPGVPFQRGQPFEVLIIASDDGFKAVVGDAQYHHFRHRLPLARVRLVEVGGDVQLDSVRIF
Chain of Galectin-3 (P17931 whole entry, the tested form may be a part): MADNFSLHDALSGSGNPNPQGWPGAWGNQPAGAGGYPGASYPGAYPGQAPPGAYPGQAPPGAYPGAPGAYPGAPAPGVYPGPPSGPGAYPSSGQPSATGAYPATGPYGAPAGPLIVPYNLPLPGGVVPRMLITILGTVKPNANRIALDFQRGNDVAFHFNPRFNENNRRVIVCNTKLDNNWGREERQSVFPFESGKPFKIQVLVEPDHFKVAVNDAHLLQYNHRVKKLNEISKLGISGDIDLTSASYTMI

Kd (Galectin-3) [µM]	Kd (Galectin-7) [µM]	Kd (Galectin-8) [µM]	Kd (Galectin-9) [µM]	Compound
0.065	3.4	66	0.74	C=CCNC(=O)c1cn([C@H]2[C@@H](O)[C@@H](CO)O[C@@H](S[C@@H]3O[C@H](CO)[C@H](O)[C@H](n4cc(C(=O)NCC=C)nn4)[C@H]3O)[C@@H]2O)nn1
> 2000	2700	> 5000	> 5000	CS[C@@H]1O[C@H](CO)[C@H](O)[C@H](n2nnc(C(N)=O)c2N)[C@H]1O
0.05	2.8	100	1.8	COc1cc(OC)cc(C(=O)N[C@@H]2[C@@H](O)[C@@H](S[C@@H]3O[C@H](CO)[C@H](O)[C@H](NC(=O)c4cc(OC)cc(OC)c4)[C@H]3O)O[C@H](CO)[C@@H]2O)c1
0.15	2	20	1.1	O=C(NCCc1ccccc1)c1cn([C@H]2[C@@H](O)[C@@H](CO)O[C@@H](S[C@@H]3O[C@H](CO)[C@H](O)[C@H](n4cc(C(=O)NCCc5ccccc5)nn4)[C@H]3O)[C@@H]2O)nn1
> 5000	2400	> 5000	> 5000	CS[C@@H]1O[C@H](CO)[C@H](O)[C@H](n2ccnn2)[C@H]1O
> 5000	2200	> 5000	> 5000	CCCc1cn([C@H]2[C@@H](O)[C@@H](CO)O[C@@H](SC)[C@@H]2O)nn1
> 5000	2500	> 5000	> 5000	CS[C@@H]1O[C@H](CO)[C@H](O)[C@H](n2cc(CO)nn2)[C@H]1O
1.5	74	> 2000	12	CO[C@@H]1O[C@H](CO)[C@@H](O[C@@H]2O[C@H](CO)[C@H](O)[C@H](n3cc(C(=O)NCc4ccccc4)nn3)[C@H]2O)[C@H](O)[C@H]1NC(C)=O
0.66	83	> 2000	13	CO[C@@H]1O[C@H](CO)[C@@H](O[C@@H]2O[C@H](CO)[C@H](O)[C@H](n3cc(C(=O)Nc4cccc5ccccc45)nn3)[C@H]2O)[C@H](O)[C@H]1NC(C)=O
0.029	5.4	58	1.1	CCCCNC(=O)c1cn([C@H]2[C@@H](O)[C@@H](CO)O[C@@H](S[C@@H]3O[C@H](CO)[C@H](O)[C@H](n4cc(C(=O)NCCCC)nn4)[C@H]3O)[C@@H]2O)nn1
0.39	8.3	47	0.53	O=C(NCc1ccccc1)c1cn([C@H]2[C@@H](O)[C@@H](CO)O[C@@H](S[C@@H]3O[C@H](CO)[C@H](O)[C@H](n4cc(C(=O)NCc5ccccc5)nn4)[C@H]3O)[C@@H]2O)nn1
0.12	5	58	2.1	CC(O)CNC(=O)c1cn([C@H]2[C@@H](O)[C@@H](CO)O[C@@H](S[C@@H]3O[C@H](CO)[C@H](O)[C@H](n4cc(C(=O)NCC(C)O)nn4)[C@H]3O)[C@@H]2O)nn1 (some centres undefined)
0.25	4.7	90	2.3	COCCNC(=O)c1cn([C@H]2[C@@H](O)[C@@H](CO)O[C@@H](S[C@@H]3O[C@H](CO)[C@H](O)[C@H](n4cc(C(=O)NCCOC)nn4)[C@H]3O)[C@@H]2O)nn1
–	130	> 2000	73	CNC(=O)c1cn([C@H]2[C@@H](O)[C@@H](CO)O[C@@H](O[C@H]3[C@H](O)[C@@H](NC(C)=O)[C@H](OC)O[C@@H]3CO)[C@@H]2O)nn1
0.12	8	81	0.91	CNC(=O)c1cn([C@H]2[C@@H](O)[C@@H](CO)O[C@@H](S[C@@H]3O[C@H](CO)[C@H](O)[C@H](n4cc(C(=O)NC)nn4)[C@H]3O)[C@@H]2O)nn1
0.48	> 100	> 100	> 100	CO[C@@H]1O[C@H](CO)[C@@H](O[C@@H]2O[C@H](CO)[C@H](O)[C@H](NC(=O)c3ccc4ccccc4c3)[C@H]2O)[C@H](O)[C@H]1NC(C)=O
1300	> 5000	> 5000	430	COC(=O)c1cn([C@H]2[C@@H](O)[C@@H](CO)O[C@@H](SC)[C@@H]2O)nn1

Kd (Galectin-3) [µM]	Kd (Galectin-7) [µM]	Kd (Galectin-8) [µM]	Kd (Galectin-9) [µM]	Compound
1600	> 5000	> 5000	1000	CS[C@@H]1O[C@H](CO)[C@H](O)[C@H](n2cc(C3(O)CCCCC3)nn2)[C@H]1O
150	1700	> 5000	1300	CS[C@@H]1O[C@H](CO)[C@H](O)[C@H](n2cc(-c3ccccc3)nn2)[C@H]1O
130	2800	> 5000	2100	COc1cccc(-c2cn([C@H]3[C@@H](O)[C@@H](CO)O[C@@H](SC)[C@@H]3O)nn2)c1
260	2000	–	> 5000	COc1ccc(-c2cn([C@H]3[C@@H](O)[C@@H](CO)O[C@@H](SC)[C@@H]3O)nn2)cc1
200	> 2000	> 5000	1700	CS[C@@H]1O[C@H](CO)[C@H](O)[C@H](n2cc(-c3ccccc3F)nn2)[C@H]1O
120	810	> 5000	690	CS[C@@H]1O[C@H](CO)[C@H](O)[C@H](n2cc(-c3cccc4ccccc34)nn2)[C@H]1O
1900	–	670	1600	CS[C@@H]1O[C@H](CO)[C@H](O)[C@H](n2cc(-c3cccnc3)nn2)[C@H]1O
130	2000	–	330	CS[C@@H]1O[C@H](CO)[C@H](O)[C@H](n2cc(S(=O)(=O)c3ccc(C)cc3)nn2)[C@H]1O
> 5000	–	–	1600	CS[C@@H]1O[C@H](CO)[C@H](O)[C@H](n2nncc2S(=O)(=O)c2ccc(C)cc2)[C@H]1O
> 5000	> 5000	–	> 5000	CNC(=O)c1nnn([C@H]2[C@@H](O)[C@@H](CO)O[C@@H](SC)[C@@H]2O)c1C(=O)NC
–	–	> 5000	1100	CNC(=O)c1cn([C@H]2[C@@H](O)[C@@H](CO)O[C@@H](SC)[C@@H]2O)nn1
150	1100	> 5000	640	CCCCNC(=O)c1cn([C@H]2[C@@H](O)[C@@H](CO)O[C@@H](SC)[C@@H]2O)nn1
360	1500	> 5000	1900	CS[C@@H]1O[C@H](CO)[C@H](O)[C@H](n2cc(C(=O)NCCCO)nn2)[C@H]1O
520	> 5000	> 5000	470	CS[C@@H]1O[C@H](CO)[C@H](O)[C@H](n2cc(C(=O)NCCN3CCOCC3)nn2)[C@H]1O
–	2100	> 5000	540	CS[C@@H]1O[C@H](CO)[C@H](O)[C@H](n2cc(C(=O)NCc3ccccc3)nn2)[C@H]1O
59	5500	1000	490	CO[C@@H]1O[C@H](CO)[C@@H](O[C@@H]2O[C@H](CO)[C@H](O)[C@H](O)[C@H]2O)[C@H](O)[C@H]1NC(C)=O

Compound	Kd (Galectin-3) [µM]	Kd (Galectin-7) [µM]	Kd (Galectin-8) [µM]	Kd (Galectin-9) [µM]
CO[C@@H]1O[C@H](CO)[C@H](O)[C@H](O)[C@H]1O	–	4800	–	3300
